Bioassay records deposited in PubChem BioAssay by The Scripps Research Institute Molecular Screening Center.
PME-1 primary = PME-1 (human) inhibition; Q9Y570; recombinant PME-1, FP-Rh probe fluorescence polarization; inhibition, % at 5.9 µM; 320,000 compounds, 0.53% hits; AID 2130;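 active means inhibition above the campaign mean of all compounds plus 3 SD, cut at about 26% in these data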;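 further: competitive labeling of PME-1 active site by serine hydrolase directed probe; inhibitors block probe labeling so polarization falls and inhibition rises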
Fam108B inh = blocks mouse Fam108B hydrolase in RBBP9 counter-screen; inhibition, % at 9.51 µM; 300,000 compounds, 0.33% hits; recombinant Fam108B, FP-Rh probe fluorescence polarization;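 active means inhibition above the screen mean inhibition plus 3 SD, computed separately per campaign, cut at about 18% in these data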;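 further: inhibitors lower polarization as less probe binds the enzyme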
LYPLA2 inh = LYPLA2 (human) inhibition in PME1 counter-screen; O95372; recombinant LYPLA2, FP-Rh probe fluorescence polarization; inhibition, % at 5.9 µM; 320,000 compounds, 0.38% hits;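 active means inhibition above the screen-wide mean plus 3 SD, limit set per campaign, cut at about 26% in these data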
RBBP9 inh = human RBBP9 hydrolase inhibition | inhibition, % at 7.94 µM | 220,000 compounds, 0.2% hits | recombinant RBBP9, FP-Rh probe fluorescence polarization;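 active means inhibition above the campaign mean of all tested compounds plus 3 SD, cut at about 14% in these data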
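Test system – recombinant human RBBP9 · Input – RBBP9 2.5 µM in dispensing solution, pre-mixing · Medium – Tris buffer pH 8.0, NaCl, Pluronic · Schedule – preincubation 30 min plus labeling 45 min at 25 °C · Measured by – fluorescence polarization · Measure – % inhibition · Controls – DMSO and no-protein wells · Replicates – one well per compound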
PAD4 inh = blocks human protein arginine deiminase 4 | Q9UM07 | recombinant PAD4, RCA probe fluorescence polarization | inhibition, % at 6.36 µM | 330,000 compounds, 0.41% hits;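 active means percent inhibition above a cutoff equal to the mean of all tested compounds plus 3 SD, cut at about 15% in these data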
Target sequence (Q9UM07 whole entry, looked up): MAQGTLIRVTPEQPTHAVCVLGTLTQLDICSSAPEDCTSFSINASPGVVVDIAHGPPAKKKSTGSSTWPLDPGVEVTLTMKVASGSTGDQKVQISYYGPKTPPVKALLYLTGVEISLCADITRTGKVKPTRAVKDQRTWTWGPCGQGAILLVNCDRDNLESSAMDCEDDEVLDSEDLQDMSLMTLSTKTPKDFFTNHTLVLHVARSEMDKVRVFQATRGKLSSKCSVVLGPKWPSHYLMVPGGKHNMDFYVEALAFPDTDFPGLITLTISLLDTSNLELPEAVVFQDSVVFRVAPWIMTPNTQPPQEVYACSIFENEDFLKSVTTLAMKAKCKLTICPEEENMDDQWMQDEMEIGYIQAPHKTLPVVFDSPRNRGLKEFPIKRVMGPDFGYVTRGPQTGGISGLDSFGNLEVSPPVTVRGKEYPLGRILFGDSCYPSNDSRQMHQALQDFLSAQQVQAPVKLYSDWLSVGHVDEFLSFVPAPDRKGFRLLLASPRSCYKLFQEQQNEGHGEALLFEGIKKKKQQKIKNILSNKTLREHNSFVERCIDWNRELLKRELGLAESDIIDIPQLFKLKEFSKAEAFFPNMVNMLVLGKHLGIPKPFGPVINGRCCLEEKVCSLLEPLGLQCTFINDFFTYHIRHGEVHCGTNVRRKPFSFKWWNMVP
LYPLA1 inh = blocks human lysophospholipase 1, a PME1 counter-screen; O75608; recombinant LYPLA1, FP-Rh probe fluorescence polarization; inhibition, % at 5.9 µM; 320,000 compounds, 0.16% hits;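 active means inhibition above the mean of all tested compounds plus 3 SD, set per campaign, cut at about 14% in these data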;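 further: inhibitors block serine hydrolase probe labeling of LYPLA1 so polarization falls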
LYPLA2 confirm = LYPLA2 (human) inhibition, confirmation counter-screen; shares compounds with LYPLA2 inh; recombinant LYPLA2, FP-Rh probe fluorescence polarization; inhibition, % at 5.9 µM; 1,100 compounds, 72% hits; AID 2232;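 active means mean inhibition across replicates above the hit cutoff set in the primary screen, cut at about 26% in these data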;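 further: blocked labeling of the enzyme by serine hydrolase FP-Rh probe lowers polarization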
LYPLA2 gel ABPP = inhibitors of human LYPLA2; AID 652029; inhibition, % at 20 µM; rhLYPLA2 in mouse brain proteome, gel ABPP FP-Rh; shares compounds with LYPLA2 inh; 150 compounds, 30% hits;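 active means inhibition of LYPLA2 enzyme probe labeling above about 50%, limit read from the data; inactive means inhibition below that limit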;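 further: loss of FP-Rh probe labeling of the LYPLA2 gel band measured as band density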
Each line names hits and unclear results; the compound was inactive in the other large screens (follow-up assays come after a bar, where shown). Only some compounds are listed: those with a hit (about 1.3% of all), similar ones and a draw of the others.

Cc1ccsc1CN(C(=O)c1ccc([N+](=O)[O-])cc1)C1CCS(=O)(=O)C1 (stereo not drawn)	none (no result: RBBP9 inh)
COc1cccc(NC(=O)CN(C)C(C)C(=O)Nc2cc([N+](=O)[O-])ccc2Cl)c1 (stereo not drawn)	none
COc1ccc(CCNC(=O)c2ccc(NC(=O)CC3SC(N4CCCC4)=NC3=O)cc2)cc1 (stereo not drawn)	LYPLA2 inh 52 (no result: RBBP9 inh) | LYPLA2 confirm 58 | LYPLA2 gel ABPP inactive
CCN(CC)c1ccc(/C=N/NC(=O)c2cc3ccccc3[nH]2)cc1	none (no result: RBBP9 inh)
O=C(Cc1ccc(S(=O)(=O)N2CCCC2)s1)N1CCN(c2ccccc2)CC1	none
Fc1ccc(CSc2ncnc3ccccc23)cc1	LYPLA2 inh 26 | LYPLA2 confirm 26
O=C(CCCN1C(=O)c2cccc3cccc(c23)C1=O)N1CCN(c2ccccc2)CC1	LYPLA2 inh 37 | LYPLA2 confirm 40
O=C(Cc1ccc(S(=O)(=O)N2CCOCC2)s1)N1CCN(c2cccc(C(F)(F)F)c2)CC1	LYPLA2 inh 40 (no result: RBBP9 inh) | LYPLA2 confirm 48
COc1cccc(-c2ccc(NC(=O)C3CCCN(Cc4cnc(N(C)C)s4)C3)cc2)c1 (stereo not drawn)	LYPLA2 inh 28 (no result: RBBP9 inh) | LYPLA2 confirm inactive
COc1ccc(Oc2ccc(N/C=C3/CCCC3=O)cc2)cc1	LYPLA2 inh 41 | LYPLA2 confirm 36
Cn1cnnc1SCC(=O)Nc1ccc2ccccc2c1	none (no result: Fam108B inh, RBBP9 inh)
O=C(c1cc(COc2ccc(F)cc2Cl)on1)N1CCC(c2ccncc2)CC1	LYPLA2 inh 33 | LYPLA2 confirm 30
O=C(CCNC(=O)N1CC(=O)Nc2ccccc21)Nc1ccc(F)c(Cl)c1	none (no result: RBBP9 inh)
O=[N+]([O-])c1ccc(N2CCN(c3ccc([N+](=O)[O-])cc3CO)CC2)c(CO)c1	LYPLA2 inh 27 (no result: RBBP9 inh) | LYPLA2 confirm 30
CC(=O)c1ccc(N2CCN(c3ccnc4cc(Cl)ccc34)CC2)cc1	LYPLA2 inh 36 (no result: RBBP9 inh) | LYPLA2 confirm 27
Cc1ccc(N/C=C(\C#N)c2ccc(OCCCF)cc2)cc1	LYPLA2 inh 65 | LYPLA2 confirm 75 | LYPLA2 gel ABPP 52
Cc1cccc(Oc2cc(NC(=O)Cn3cnc([N+](=O)[O-])n3)cc([N+](=O)[O-])c2)c1	LYPLA2 inh 42 | LYPLA2 confirm inactive
CC(C)CCn1c(=O)c2sccc2n2c(CCCC(=O)N3CCC(N4CCCCC4)CC3)nnc12	LYPLA2 inh 28 (no result: RBBP9 inh) | LYPLA2 confirm inactive
CCCCCCCCOC(=O)CCc1c(C)[nH]c(=S)[nH]c1=O	LYPLA2 inh 39 | LYPLA2 confirm 30
O=C(COc1ccc2c(c1)oc(=O)c1ccccc12)NCCN1CCOCC1	none (no result: RBBP9 inh)
Cc1cccc(N2CCN(C(=O)Cc3ccc(-n4c(=O)[nH]c5ccsc5c4=O)cc3)CC2)c1C	LYPLA2 inh 67 | LYPLA2 confirm 68 | LYPLA2 gel ABPP 56
O=[N+]([O-])c1ccc(Sc2cccc3cccnc23)cc1	LYPLA2 inh 28 | LYPLA2 confirm inactive
Cc1ccc(OCCNC(=O)c2ccc(NC(=O)CC3SC(N4CCCC4)=NC3=O)cc2)cc1 (stereo not drawn)	LYPLA2 inh 45 (no result: RBBP9 inh) | LYPLA2 confirm 40
Cc1cccc2c1cnn2C(=O)Nc1ccccc1Cl	none (no result: RBBP9 inh)
Cn1c(CCC(=O)Nc2ccc(F)cc2)nc2cc(S(=O)(=O)N3CCOCC3)ccc21	none (no result: RBBP9 inh)
O=C1c2ccc(Oc3cccc([N+](=O)[O-])c3)cc2C(=O)N1c1ccccn1	none
CC(C)(C)OC(=O)N1CCC(c2c(C(=O)NCC3CCN(C4CCCC4)C3)cnn2-c2cccc(Cl)c2)CC1 (stereo not drawn)	none (no result: RBBP9 inh)
O=C(O)c1cc2ccccc2c2cc(Br)ccc12	none
Cc1ccc(NC(=O)CS(=O)CC(=O)NC(C)CCc2ccco2)cc1Cl (stereo not drawn)	none
COc1ccccc1Oc1ccc2c(c1)C(=O)N(c1cccc(O)c1)C2=O	LYPLA2 inh 51 | LYPLA2 confirm 51 | LYPLA2 gel ABPP inactive
O=C(c1cc(-c2ccc(F)cc2)no1)N1CCN(Cc2ccc3c(c2)OCO3)CC1	LYPLA2 inh 33 (no result: RBBP9 inh) | LYPLA2 confirm 35
COC(=O)c1ccc(NC(=O)c2ccc3c(c2)C(=O)N(Cc2cccnc2)C3=O)cc1	LYPLA2 inh 50 (no result: RBBP9 inh) | LYPLA2 confirm 51
CCOC(=O)C1(C)C=C(Nc2ccc(C)cc2)C(=O)N1c1ccc(C)cc1 (stereo not drawn)	LYPLA2 inh 27 | LYPLA2 confirm inactive
C=CCOc1ccc(/C=N/O)cc1Cl	none
O=S(=O)(c1ccc(-c2csc(Nc3ccc(Br)cc3)n2)cc1)N1CCCC1	PME-1 primary 38, LYPLA2 inh 53 | LYPLA2 confirm inactive
O=C(OCC(=O)N1CCN(C(=O)COC(=O)c2ccc(O)cc2O)CC1)c1ccc(O)cc1O	LYPLA2 inh 28 (no result: RBBP9 inh) | LYPLA2 confirm 27
O=C1CC[C@@H](OCc2ccccc2)CCN1CC[C@H](Sc1ccccc1)c1ccccc1	none (no result: RBBP9 inh)
COc1ccc(C(=O)NCCCNC(=O)c2cnccn2)cc1Br	none (no result: RBBP9 inh)
CC1(C)N=C(c2ccc(Cl)cc2)C(=O)N1	none
Cc1ccc(S(=O)(=O)N(C)CC(=O)O/N=C(\N)c2ccc([N+](=O)[O-])cc2)cc1	LYPLA2 inh 67 | LYPLA2 confirm 58 | LYPLA2 gel ABPP inactive
O=C(C1CCN(c2ncnc3c2nc2n3CCCCC2)CC1)N1CCN(c2cccc(Cl)c2)CC1	LYPLA2 inh 34 (no result: RBBP9 inh) | LYPLA2 confirm 26
O=C(O)c1cc(S(=O)(=O)N2CCCCCC2)ccc1Cl	none
O=C(CCCN1C(=O)c2cccc3cccc(c23)C1=O)N1CCN(c2ccccc2O)CC1	LYPLA2 inh 49 | LYPLA2 confirm 49
COc1ccccc1C(=O)COC(=O)c1ccc(-n2cnnn2)cc1	LYPLA2 inh 32 (no result: RBBP9 inh) | LYPLA2 confirm inactive
O=C(OCC(=O)N1CCc2ccccc21)c1ccccc1[N+](=O)[O-]	LYPLA2 inh 49 (no result: Fam108B inh, RBBP9 inh) | LYPLA2 confirm 56
O=C(Nc1ccc(N2CCN(C(=O)c3cccs3)CC2)cc1)c1ccccc1F	LYPLA2 inh 27 (no result: RBBP9 inh) | LYPLA2 confirm inactive
CCOC(=O)C1CCN(C(=O)c2ccc(CNS(=O)(=O)c3ccc(OC)cc3)cc2)CC1	LYPLA2 inh 26 | LYPLA2 confirm inactive
CCOc1ccc(S(=O)(=O)NN=C2CCN(C(C)=O)CC2)cc1	none
Cc1nc2ccccc2nc1OCC(=O)Nc1ccc2ccccc2c1	LYPLA2 inh 33 | LYPLA2 confirm inactive
CC1=NN(C(N)=S)C(=O)C1N=Nc1c(C)cc(C)cc1C (stereo not drawn)	none
COc1cc(OC)cc(C(=O)NC(=S)N(Cc2ccccc2)C(C)C)c1	none (no result: RBBP9 inh)
